Calls of active or inactive are those of the source.
Experiments:
Assay type in all cases: functional, cell-based
[1] = tested on: MCF7; test: Cytotoxicity against human MCF7 cells at 100 ug/ml by SRB assay
In short: (§1)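 Single-concentration screen at 100 μg/mL against four human cancer lines: HepG2 (liver hepatocellular carcinoma), MCF-7 (breast), NCI-H460 (lung) and HeLa (epithelial carcinoma). Cell viability was read by sulforhodamine B staining, with camptothecin as the positive control.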

[2] = tested on: NCI-H460; test: Cytotoxicity against human NCI-H460 cells at 100 ug/ml by SRB assay; in short: as §1
[3] = tested on: HepG2; test: Cytotoxicity against human HepG2 cells at 100 ug/ml by SRB assay; in short: as §1
[4] = tested on: HeLa; test: Cytotoxicity against human HeLa cells at 100 ug/ml by SRB assay; in short: as §1

Measured: Activity

COC(=O)/C=C/c1c(OC)cc(C)c(C(=O)OC)c1Oc1c(O)c(C)c(O)c2c1[C@@H](OC)OC2=O
inactive: [1] | [2] | [3] | [4]

Cc1cc(O)cc(O)c1C(=O)Oc1cc(O)cc(C)c1C(=O)O
inactive: [1] | [2] | [3] | [4]

COc1cc(C)c2c(c1C=O)Oc1c(c(C)c(O)c3c1[C@@H](OC)OC3=O)OC2=O
inactive: [1] | [2] | [3] | [4]

COC(=O)c1c(C)cc(OC)c(CO)c1Oc1c(O)c(C)c(O)c2c1[C@@H](OC)OC2=O
inactive: [1] | [2] | [3] | [4]

Cc1cc(O)cc(OC(=O)c2c(C)cc(O)cc2O)c1
inactive: [1] | [2] | [3] | [4]

COc1cc(C)c2c3c1CO[C@H]1OC(=O)c4c(O)c(C)c(c(c41)O3)OC2=O
inactive: [1] | [2] | [3] | [4]

COC(=O)c1c(C)cc(OC)c(/C=C/C(C)=O)c1Oc1c(O)c(C)c(O)c2c1[C@@H](OC)OC2=O
inactive: [1] | [2] | [3] | [4]

Reference: ChEMBL document CHEMBL4014268, “Phenolic Compounds from the Lichen Lobaria orientalis” (J Nat Prod, 2017)
